Inconclusive results are not listed.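 Rule for the calls, unless noted: active = inhibition over a set limit, the all-compound mean plus 3 SD, in both replicate runs; inconclusive = over that limit in just one replicate run; inactive = at or under that limit in both runs.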
Assays:
[1] = OD615 S. cerevisiae growth inhibition, permissive medium, pilot counter-assay, permissive growth control for S. cerevisiae lifespan shortening project (AID 705;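 active = growth inhibition above 25% in both replicates, a cutoff set 3 SD above the mean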); details: OD615, 24 h, at 10 µM, active compounds read high
Outline: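 System: Engineered DeaD yeast | Buffer or medium: SC raffinose/galactose permissive medium | Doses: 10 µM single dose, 0.25% DMSO | Times: 24 h exposure, 30 °C | Measured by: OD615 turbidity read | Read-out: Yeast growth inhibition indicated by reduced 24 h OD615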

[2] = Restrictive medium S. cerevisiae growth inhibition, OD615, pilot screen of yeast lifespan reduction project, restrictive growth control (AID 706;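 active = growth inhibition above a set limit, 3 SD over mean compound inhibition, in both replicates, cut at about 43% in these data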;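 note: modified DeaD lifespan yeast strain shifted to restrictive glucose medium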); details: OD615, 48 h, at 10 µM, active compounds read high
Outline: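 Assay system: engineered S. cerevisiae DeaD strain; Buffer or medium: CSMM-D glucose medium; Dosing: 10 µM compound, 0.25% DMSO; Times: cell pre-growth 4 h, compound exposure 48 h, 30 °C; Detection: absorbance (optical density) measured at 615 nm.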

[3] = viability gain of MRP-1-high H69AR cells under doxorubicin, pilot screen, MRP-1 activator project, CellTiter-Glo, duplicate (AID 807;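 active = viability increase at or above a cutoff of the median across tested compounds plus 3 SD, cut at about 8.5% in these data, passing the limit was not always enough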;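 note: compound pretreatment 18-22 h then 72 h combined with doxorubicin; 0% = doxorubicin alone and 100% = vehicle without doxorubicin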); details: H69AR viability with doxorubicin, CellTiter-Glo luminescence; at 10 µM; active compounds read high
[4] = growth suppression of beta-catenin knockout HCT116, pilot screen, human colon tumor cells (AID 823;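 active = cell viability at or below a set limit in both duplicate runs, the limit being the all-compound median minus 4 SD, cut at about 23% in these data, passing the limit was not always enough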;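 note: 0% = wells killed by 20 µM Hyamine and 100% = untreated DMSO cell wells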); details: CellTiter-Glo, 60 h, at 10 µM, active compounds read low
[5] = growth suppression of PTEN-deleted HCT116, pilot screen, cell-based, HCT116 clonal line, CellTiter-Glo (AID 824;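 active = viability at or below 27.92% in each of two runs, the all-compound median minus 4 SD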;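 note: 0% = 20 µM Hyamine control and 100% = vehicle cell control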); details: 60 h, at 10 µM, active compounds read low
[6] = inhibitors of the yeast RAM network, pilot screen, dse1pr::URA3 reporter, 5-FOA selection (AID 869);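 note: 0% = DMSO wells with no growth and 100% = 10 µM 1-NA-PP1 with full growth; RAM network block rescues cells from 5-FOA so hits raise OD615 growth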; details: S. cerevisiae dse1pr::URA3 5-FOA growth, OD615, 2 d; at 10 µM; active compounds read high; strain carries analog-sensitive mutant Cbk1 kinase
[7] = RAM signaling pathway blockade in yeast – S. cerevisiae, Pdr1DBD-CYC8 efflux-inhibited sensitized strain, primary screen (AID 1298;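 active = RAM network inhibition above 8.4% in each of two replicates, 3 SD over the compound average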;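 note: 0% = DMSO untreated cells without growth and 100% = 10 µM 1-NA-PP1 full growth; higher means more yeast growth rescued from 5-FOA killing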); details: S. cerevisiae cbk1-as DSE1-URA3 strain, 5-FOA growth OD615, 2 d; at 50 µM; active compounds read high

COc1ccc(NC(=O)Nc2c(C)n(C)n(-c3ccccc3)c2=O)cc1
inactive: growth inhibition [1] 1.73% | growth inhibition [2] 2.85% | viability increase [3] -2.06% | viability [4] 103% | viability [5] 97.9% | inhibition [6] 0.655% | RAM network inhibition [7] 1.34%

CCOc1ccc(C(=O)c2nc3c(n2O)CCCC3)cc1
inactive: growth inhibition [1] -15% | growth inhibition [2] -7.18% | viability increase [3] 0.17% | viability [4] 91.1% | viability [5] 103% | inhibition [6] 1.41% | RAM network inhibition [7] -0.74%

COc1ccc(N2CCN(C(=O)c3ccc(CNc4c(N5CCOCC5)c(=O)c4=O)cc3)CC2)cc1
inactive: growth inhibition [1] 5.2% | growth inhibition [2] 8.53% | viability increase [3] -3.13% | viability [4] 96.2% | viability [5] 98.5% | inhibition [6] -0.255% | RAM network inhibition [7] -1.5%

O=C(NCc1cn2ccccc2n1)c1ccc(Br)o1
inactive: growth inhibition [1] -7.75% | growth inhibition [2] -0.96% | viability increase [3] -1.31% | viability [4] 96.5% | viability [5] 92.3% | inhibition [6] 2.42% | RAM network inhibition [7] 3.98%

O=C(c1ccco1)N1CCN=C1SCc1cccc(Cl)c1
inactive: growth inhibition [1] -1.8% | growth inhibition [2] 14% | viability increase [3] 1.56% | viability [4] 87.3% | viability [5] 91.9% | inhibition [6] 0.89% | RAM network inhibition [7] 0.26%

COc1ccccc1NC(=O)CSc1nnc(-c2ccccc2)o1
inactive: growth inhibition [1] -16% | growth inhibition [2] -11% | viability increase [3] -0.16% | viability [4] 77.6% | viability [5] 71.1% | inhibition [6] 2.4% | RAM network inhibition [7] 1.53%

CCOC(=O)c1c(C)oc2cc(Br)c(OC(=O)N3CCOCC3)cc12
inactive: growth inhibition [1] -10.9% | growth inhibition [2] -3.17% | viability increase [3] -0.62% | viability [4] 88% | viability [5] 88.8% | inhibition [6] 0.13% | RAM network inhibition [7] 1.4%

CC(=O)c1ccc2c3c(ccc(O)c13)CC2
inactive: growth inhibition [1] -1.21% | growth inhibition [2] 7.16% | viability increase [3] -4.04% | viability [4] 97.2% | viability [5] 88% | inhibition [6] 1.52% | RAM network inhibition [7] 5.46%

Cc1ccc(-c2nc(CS(=O)(=O)CC(=O)NC3CCCCC3C)c(C)o2)cc1 (configuration not stated)
inactive: growth inhibition [1] -15.3% | growth inhibition [2] -32.8% | viability increase [3] -0.44% | viability [4] 93% | viability [5] 87.4% | inhibition [6] 1.73% | RAM network inhibition [7] 7.21%

O=C(CN1C2=NCCCN2c2ccccc21)c1cccs1
inactive: growth inhibition [1] 1.83% | growth inhibition [2] -10.1% | viability increase [3] -3.27% | viability [4] 95.7% | viability [5] 92.1% | inhibition [6] 0.695% | RAM network inhibition [7] 4.72%

CC(CCc1ccco1)NC(=O)Cn1ncc2c(=O)oc3ccccc3c21 (configuration not stated)
inactive: growth inhibition [1] -15.7% | growth inhibition [2] -12.5% | viability increase [3] -3.03% | viability [4] 105% | viability [5] 93.7% | inhibition [6] 1.96% | RAM network inhibition [7] 5.79%

CC(C)C(NS(=O)(=O)c1ccc2c(c1)oc(=O)n2C)C(=O)N1CCN(C2CCCCC2)CC1 (configuration not stated)
inactive: growth inhibition [1] -2.87% | growth inhibition [2] -9.46% | viability increase [3] -3.02% | viability [4] 106% | viability [5] 95.6% | inhibition [6] 0.14% | RAM network inhibition [7] 6.54%

CCN(CC)CCNC(=O)c1cn(CC)c2ccc(S(=O)(=O)N(C)C)cc2c1=O
inactive: growth inhibition [1] 0.365% | growth inhibition [2] 8.34% | viability increase [3] -1.41% | viability [4] 106% | viability [5] 101% | inhibition [6] 2.2% | RAM network inhibition [7] 2.04%

CN1CCc2c(c3ccccc3n2Cc2ccccc2)C1
inactive: growth inhibition [1] -5.23% | growth inhibition [2] -8.68% | viability increase [3] -5.7% | viability [4] 57.9% | viability [5] 63.9% | inhibition [6] 1.27% | RAM network inhibition [7] 5.12%

Cc1cccc(CN2CCN(CC(=O)NCc3ccc(F)cc3)C2=O)c1
inactive: growth inhibition [1] -2.2% | growth inhibition [2] -1.6% | viability increase [3] 0.82% | viability [4] 104% | viability [5] 104% | inhibition [6] 0.03% | RAM network inhibition [7] 3.27%

O=c1[nH]cnc2c1sc(=S)n2-c1ccccc1
inactive: growth inhibition [1] 10.2% | growth inhibition [2] 29.8% | viability increase [3] -0.17% | viability [4] 101% | viability [5] 97.1% | inhibition [6] 1.87% | RAM network inhibition [7] 8.71%

Cc1cc(N2CCOCC2)nc(SCC(=O)c2ccccc2)n1
inactive: growth inhibition [1] -16.5% | growth inhibition [2] -4.63% | viability increase [3] -1.98% | viability [4] 99% | viability [5] 91.7% | inhibition [6] 2.53% | RAM network inhibition [7] 2.06%

COc1cccc(C2CC(c3ccc(Cl)cc3Cl)n3nc(N)nc3N2)c1 (configuration not stated)
inactive: growth inhibition [1] -1.58% | growth inhibition [2] 18.6% | viability increase [3] 4.01% | viability [4] 90.8% | viability [5] 90.8% | inhibition [6] 1.79% | RAM network inhibition [7] 8.01%

O=C(c1cccs1)n1cc(C(=S)N2CCOCC2)c2ccccc21
inactive: growth inhibition [1] -4.95% | growth inhibition [2] -0.915% | viability increase [3] -0.89% | viability [4] 94.2% | viability [5] 88.1% | inhibition [6] 1.71% | RAM network inhibition [7] 4.07%

COc1ccc(C2C(C(=O)Nc3ccccn3)=C(C)Nc3ncnn32)c(OC)c1 (configuration not stated)
inactive: growth inhibition [1] -8.54% | growth inhibition [2] -6.24% | viability increase [3] -1.04% | viability [4] 101% | viability [5] 92.1% | inhibition [6] 2.48% | RAM network inhibition [7] 7.85%

c1ccc2c(c1)ncc1cccn12
inactive: growth inhibition [1] -16.6% | growth inhibition [2] -12.8% | viability increase [3] -5.24% | viability [4] 104% | viability [5] 89% | inhibition [6] 2.58% | RAM network inhibition [7] 5.07%

Cc1cccc(C2N(c3ccc(F)cc3)C(=O)C3CCCN32)c1 (configuration not stated)
inactive: growth inhibition [1] -1.45% | growth inhibition [2] -4.47% | viability increase [3] 0.04% | viability [4] 98.4% | viability [5] 94.8% | inhibition [6] 0.71% | RAM network inhibition [7] 3.46%

O=C1Nc2ccc(S(=O)(=O)N3CCCCCC3)c3cccc1c23
inactive: growth inhibition [1] -0.465% | growth inhibition [2] -4.72% | viability increase [3] -2.03% | viability [4] 95.2% | viability [5] 86.2% | inhibition [6] 1.57% | RAM network inhibition [7] 0.81%

CCc1ccccc1NC(=O)c1onc(C)c1Cl
inactive: growth inhibition [1] -5.87% | growth inhibition [2] 1.99% | viability increase [3] -0.41% | viability [4] 108% | viability [5] 97.7% | inhibition [6] 2.18% | RAM network inhibition [7] -1.13%

COc1ccc(C)cc1NC(=O)c1nnn(CCc2ccccc2)c1N
inactive: growth inhibition [1] -5.25% | growth inhibition [2] -3.95% | viability increase [3] -5.29% | viability [4] 85.8% | viability [5] 81.5% | inhibition [6] 2.73% | RAM network inhibition [7] 3.9%

COC(=O)C1=C(C)N(C)C(C)=C(C(=O)OC)C1c1ccccc1C
inactive: growth inhibition [1] -18.8% | growth inhibition [2] -21.1% | viability increase [3] -0.42% | viability [4] 94.6% | viability [5] 87.7% | inhibition [6] 0.365% | RAM network inhibition [7] 3.87%

O=C(NCc1ccc(Cl)cc1)c1cccnc1
inactive: growth inhibition [1] -1.45% | growth inhibition [2] 9.27% | viability increase [3] -0.63% | viability [4] 92.8% | viability [5] 93.6% | inhibition [6] 1.8% | RAM network inhibition [7] 0.15%

Cc1cc(-c2ccccc2)n2ncc(C#N)c2n1
inactive: growth inhibition [1] -0.51% | growth inhibition [2] 2.26% | viability increase [3] -1.18% | viability [4] 103% | viability [5] 98.8% | inhibition [6] 1.17% | RAM network inhibition [7] 2.36%

O=C(CN1CCN(c2ncccn2)CC1)NCCC1=CCCCC1
inactive: growth inhibition [1] -8.09% | growth inhibition [2] -27.1% | viability increase [3] -2.15% | viability [4] 94% | viability [5] 93.7% | inhibition [6] 1.9% | RAM network inhibition [7] 5.02%

COc1ccc(CN2CCCC2C(=O)Nc2ccc(OC)c(OC)c2)cc1OC (configuration not stated)
inactive: growth inhibition [1] -5.96% | growth inhibition [2] -5.92% | viability increase [3] -2.8% | viability [4] 102% | viability [5] 97.3% | inhibition [6] 0.71% | RAM network inhibition [7] 0.26%

COc1ccc(NC(=O)[C@H](CCS(C)(=O)=O)N2Cc3ccccc3C2=O)c(OC)c1
inactive: growth inhibition [1] -0.525% | growth inhibition [2] -0.57% | viability increase [3] 0.69% | viability [4] 104% | viability [5] 100% | inhibition [6] 2.29% | RAM network inhibition [7] 1.93%

CCOC(=O)CSc1n[nH]c(-c2ccco2)n1
inactive: growth inhibition [1] -16.1% | growth inhibition [2] -17% | viability increase [3] -1.01% | viability [4] 93.8% | viability [5] 102% | inhibition [6] 0.85% | RAM network inhibition [7] 4.21%

CCCC1(C(=O)O)NC(c2ccccc2O)C2C(=O)N(c3cccc(Cl)c3)C(=O)C21 (configuration not stated)
inactive: growth inhibition [1] 6.45% | growth inhibition [2] 7.74% | viability increase [3] 0.1% | viability [4] 107% | viability [5] 94.5% | inhibition [6] 0.955% | RAM network inhibition [7] 0.05%

CN(C)S(=O)(=O)Nc1ccc2c(c1)Cc1ccccc1-2
inactive: growth inhibition [1] -17.4% | growth inhibition [2] -9.69% | viability increase [3] -2.09% | viability [4] 92.3% | viability [5] 88.5% | inhibition [6] 1% | RAM network inhibition [7] 4.68%

CCOc1ccc(Nc2ncnc3c2cnn3-c2ccccc2)cc1
inactive: growth inhibition [1] -3.8% | growth inhibition [2] 3.48% | viability increase [3] 2.06% | viability [4] 106% | viability [5] 108% | inhibition [6] 1.29% | RAM network inhibition [7] 2.91%

N#CC1=C(N)C(C#N)(C#N)C2(C(=O)Nc3ccccc32)C2CCCC=C12 (configuration not stated)
inactive: growth inhibition [1] 5.05% | growth inhibition [2] -12.2% | viability increase [3] -4.96% | viability [4] 91.5% | viability [5] 82.6% | inhibition [6] 0.71% | RAM network inhibition [7] 0.83%
